Test results from ChEMBL document CHEMBL1148387, “DNA-targeted 1,2,4-benzotriazine 1,4-dioxides: potent analogues of the hypoxia-selective cytotoxin tirapazamine” (J Med Chem, 2004).
pIC50: −log10 of the molar value.

How the values were obtained:
[1] = test system: HT-29; experiment: Concentration required to kill aerobic HT-29 human colon carcinoma cells in vitro; format: functional, cell-based
Procedure, shortened: (§1)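 HT-29 cells tested simultaneously under oxic and hypoxic conditions in a 96-well SRB proliferation assay; TPZ internal control at front and back of assay (n = 2); 8-methyl-5-nitroquinoline second control confirming strict hypoxia. IC50 pooled from seven independent experiments as interexperimental means (mean ± SEM, n ≥ 2).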

[2] = test system: SCC-7; experiment: Concentration required to kill hypoxic mouse SCCVII cells in vitro; format: functional
Procedure, shortened: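 Mouse SCCVII tumour cells exposed to drug for 1 h under hypoxic (anoxic) conditions; clonogenic survival; C10 = concentration reducing plating efficiency to 10% of controls. Values corrected for interexperimental variation in hypoxia using TPZ internal standard: C10(calc) = C10(meas) × [C10(TPZ,mean)/C10(TPZ,meas)].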

[3] = Hypoxic cytotoxicity ratio was measured as IC50 aerobic/IC50 hypoxic; format: functional
Procedure, shortened: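 HT-29 cells, SRB proliferation assay with each compound run simultaneously under aerobic and hypoxic conditions; intraexperimental ratio IC50(aerobic)/IC50(hypoxic).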

[4] = test system: HT-29; experiment: Concentration required to kill hypoxic HT-29 human colon carcinoma cells in vitro; format: functional, cell-based; procedure, shortened: as §1
[5] = test system: SCC-7; experiment: Concentration required to kill aerobic mouse SCCVII cells in vitro; format: functional
Procedure, shortened: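 Mouse SCCVII tumour cells exposed to drug for 1 h under aerobic conditions; clonogenic survival read-out; C10 = concentration reducing plating efficiency to 10% of controls (one-log kill).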

[6] = Hypoxic cytotoxicity ratio was measured as C10 aerobic/C10 hypoxic; format: functional
Procedure, shortened: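 Mouse SCCVII cells, 1 h drug exposure under aerobic and hypoxic conditions in the same experiment, clonogenic survival; intraexperimental ratio C10(aerobic)/C10(hypoxic), C10 being the concentration giving 10% plating efficiency of controls.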

| SMILES | pIC50 [1] | C10 [2] | Ratio [3] | pIC50 [4] | C10 [5] | Ratio [6] |
| --- | --- | --- | --- | --- | --- | --- |
| O=C(NCCNCCNc1n[n+]([O-])c2ccccc2[n+]1[O-])c1cccc2cc3ccccc3nc12 | 5.11 | 1.16 µM | 98.6 | 7.10 | 56 µM | 48.2 |
| Cc1cccc2nc3cccc(C(=O)NCCCN(C)CCCNc4n[n+]([O-])c5ccccc5[n+]4[O-])c3nc12 | 6.25 | 0.35 µM | 31 | 7.74 | 7.4 µM | 21.1 |
| CN(CCCNC(=O)c1cccc2ccc(-c3ccncc3)nc12)CCCNc1n[n+]([O-])c2ccccc2[n+]1[O-] | 4.92 | 1.79 µM | 107 | 6.96 | 14 µM | 7.8 |
| O=C(NCCOCCNc1n[n+]([O-])c2ccccc2[n+]1[O-])c1cccc2cc3ccccc3nc12 | 4.14 | 12.4 µM | 12.8 | 5.24 | 630 µM | 50.8 |
| CN(CCNC(=O)c1cccc2cc3ccccc3nc12)CCNc1n[n+]([O-])c2ccccc2[n+]1[O-] | 4.80 | 0.93 µM | 87 | 6.74 | 400 µM | 431 |
| CN(CCCNC(=O)c1cccc2cccnc12)CCCNc1n[n+]([O-])c2ccccc2[n+]1[O-] | 4.44 | 6.5 µM | 61.2 | 6.23 | 90 µM | 13.9 |
| CN(CCCNC(=O)c1cccc2nc3ccccc3nc12)CCCNc1n[n+]([O-])c2ccccc2[n+]1[O-] | 6.23 | 1.07 µM | 4.9 | 6.92 | 9.4 µM | 8.8 |
| Cc1cccc2cc3cccc(C(=O)NCCCN(C)CCCNc4n[n+]([O-])c5ccccc5[n+]4[O-])c3nc12 | 5.08 | 0.18 µM | 88.4 | 7.02 | >30 µM | >167 |
| CN(CCCNC(=O)c1cccc2cc3ccccc3nc12)CCCNc1n[n+]([O-])c2ccccc2[n+]1[O-] | 5.27 | 0.82 µM | 124 | 7.37 | 42 µM | 51.5 |
| O=C(NCCCNCCCNc1n[n+]([O-])c2ccccc2[n+]1[O-])c1cccc2cc3ccccc3nc12 | 5.24 | 0.51 µM | 87.5 | 7.19 | 6.4 µM | 12.5 |
| [O-][n+]1nc(NCCCCCCNc2c3ccccc3nc3ccccc23)[n+]([O-])c2ccccc21 | 6.21 | 0.61 µM | 39.7 | 7.80 | 9.6 µM | 15.7 |
| Nc1n[n+]([O-])c2ccccc2[n+]1[O-] [TIRAPAZAMINE] | 3.41 | 10.2 µM | 62 | 5.21 | 2644 µM | 258 |
